# Results published in the RNAGym collection of RNA variant scans (doi:10.1126/science.aae0568).
# Variants at the floor of the assay were thinned out.
# B1: tRNA (parent)
# chain: GUUCCGUUGGCGUAAUGGUAACGCGUCUCCCUCCUAAGGAGAAGACUGCGGGUUCGAGUCCCGUACGGAACG
# Variants of: B1
# Test: yeast fitness relative to wild type (ratio to wild type); higher = fitter; tRNA-Arg(CCU), competitive growth, 37 C, YPD
# In short: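 A pool of Saccharomyces cerevisiae strains, each with a tRNA-Arg(CCU) gene variant at the native genomic locus, was competed in YPD at 37°C for 24 hours across six parallel replicates. The variants had been chemically synthesised at a 3% per-site mutation rate over 69 sites, and gene amplicons before and after competition were read by 100-nucleotide paired-end sequencing. Darwinian fitness relative to wild type rested on changes in genotype frequencies. Genotypes required ≥ 100 starting reads, and estimates < 0.5 were set to 0.5.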
row,Variant,yeast fitness
1,GUUACGUUGGGGGAAUGGUAACGCAUCUCCCUCCUAAGGAGAAGACUGCGGGUUCGAGUCCCGUACGGAACG [C4A C11G U13G G25A],≤ 0.5
2,GUUACGUUGGGGUAAUGGGAACGCGUCUCCCUCCUAAGGAGGAGACUGCGGGUUCGAGUCCCGUACGGAACG [C4A C11G U19G A42G],≤ 0.5
3,GUUACGUUGGGGUAAUGGGAACGCGUCUCCCUCCUAAGGAGAAGACUGCGGGUUCCAGUCCCGUACGGAACG [C4A C11G U19G G56C],0.528
4,GUUACGUUGGGGUAAUGGGAACGCGUCUCCCUCCUAAGGAGAAGACUGCGGGCUCGAGUCCCGUACGGAACG [C4A C11G U19G U53C],0.698
5,GUUACGUUGGGGUAAUGGGAACGCGUCUCCCUCCUAAGGAGAAGACUGCGGGCUCGAGUCCCGUCCGGAACG [C4A C11G U19G U53C A65C],0.528
6,GUUACGUUGGUGUGAUGGUAACGCGUCUCCCUCCUAAGGGGAAGACUGCCGGUUCGAGUCCCGUACGGAACG [C4A C11U A14G A40G G50C],≤ 0.5
7,GUUACGUUGGUGUAAUGGUAUCACGUCUCCCUCCUAAGGAGAAGACUGCGGGUUCGAGUCCCGCACAGAACG [C4A C11U A21U G23A U64C G67A],0.581
8,GUUACGUUGGUGUAAUGGUAACGCGUCUCCCUCCUAAGGGGAAGACUGCGGGUUCGAGUCCCGUACGGAACG [C4A C11U A40G],≤ 0.5
9,GUUACGUUGGUGUAAUGGUAACGCGUCUCCCUCCUAAGGAGAAGACUGCGGGUUCGCGUCCCGUACGGAACG [C4A C11U A57C],≤ 0.5
10,GUUACGUUGGUGUAAUGGUAACGCGUGUCCCUACUAAGGAGACGAAUGCGGGUUCGAGUCCCGUACGGAACG [C4A C11U C27G C33A A43C C46A],≤ 0.5
11,GUUACGUUGGUGUAAUGGUAACGCGUCUCCGUCCUAAGGAGAAGACUGCGGGCGCGAGUCCCGUACGGAACG [C4A C11U C31G U53C U54G],≤ 0.5
12,GUUACGUUGGUGUAAUGAUAACGCGUCUCCCUCCUAAGGAGAAGACUGCGGGUUCGAGUCCCGUCCGGAACG [C4A C11U G18A A65C],0.505
13,GUUACGUUGGUGUAAUGGUAACGCGUCUCCCUCCUAAGCAGAAGCCUGCGGGUUCGAGUCCCGUACGGAACG [C4A C11U G39C A45C],≤ 0.5
14,GUUACGUUGGUGUAAUGGUAACGCGUCUCCCUCCUAAGGAAAAGACUGCGGGUUCGAGUGCCGUGCGGAACG [C4A C11U G41A C60G A65G],≤ 0.5
15,GUUACGUUGGUGUAAUGGUAACGCGUCUCCCUCCUAAGGAGAAGACUGCGGGUUCCAGUCCGGUACGCAACG [C4A C11U G56C C62G G68C],≤ 0.5
16,GUUACGUUGGUGUAAUGGUAACGCGUCUCCCACCUAACGAGAAGACAGCGGGUUCGAGUCCCGUACGGAACG [C4A C11U U32A G38C U47A],≤ 0.5
17,GUUACGUUGGCGUAAUGGUAAAGCGUCUUCCUCCUAAGGAGAAGACUGCGGGUUCGAGUCCCGUACGGUACG [C4A C22A C29U A69U],≤ 0.5
18,GUUACGUUGGCGUAAUGGUAAAGCGUCUCCCUCCUAAGGAGAACACUGCGGGUUCGAGUCCCGUACGGAACG [C4A C22A G44C],≤ 0.5
19,GUUACGUUGGCGUAAUGGUAAGGCGUCUCCCUCCUAAGGAGAAGACUGCGGGUUCGAGUCCCGUACGGAACG [C4A C22G],0.65

row,Variant,yeast fitness
1,GUUACGUUGGCGUAAUGGUAAGGCGUCUCCCUCCUAUGGAGAAGACAGCGGGUUCGAGUCCUGUACGGAACG [C4A C22G A37U U47A C62U],≤ 0.5
2,GUUACGUUGGCGUAAUGGUAAGGCGUCUCCCUCCUAAGGAGAAGACUGCGGGUUCGAGUCCCGUACGGCACG [C4A C22G A69C],0.538
3,GUUACGUUGGCGUAAUGGUAAGGCGUCUUCCUCCUAAGGAGAAGACUGCGGGUUCGAGUCCCGUACGCAACG [C4A C22G C29U G68C],≤ 0.5
4,GUUACGUUGGCGUAAUGGUAAGGCGUCUCUCUCCUAAGGGGAAGCCUGCGGGUUCGAGUCCCGUACGGAACG [C4A C22G C30U A40G A45C],≤ 0.5
5,GUUACGUUGGCGUAAUGGUAAGGCGUCUCCCUGCUAAGGAGAAGACUGCGGGUGCGAGUCCCGUACGGAACG [C4A C22G C33G U54G],≤ 0.5
6,GUUACGUUGGCGUAAUGGUAAGGCGUCUCCCUCCUAAGGAGAAGACUGAGGGUUUGAGUCCCGUAAGGCACG [C4A C22G C49A C55U C66A A69C],≤ 0.5
7,GUUACGUUGGCGUAAUGGUAAUGCGUCUCCCUCCUAAGGAGAAGACUGCGGGUUCGAGUCCCGUACGGAACG [C4A C22U],0.789
8,GUUACGUUGGCGUAAUGGUAAUGCGUCUCCCUCCUAAGGAGAAGACUGCGGGUUCGAGUCCCGUACGGACCG [C4A C22U A70C],0.663
9,GUUACGUUGGCGUAAUGGUAAUGAGUCUACCUCCUCAGGAGAAGACUGCGGAAUCGAGUCCCGUACGGAACG [C4A C22U C24A C29A A36C G52A U53A],≤ 0.5
10,GUUACGUUGGCGUAAUGGUAAUGCGUUUCCCUCCUAAGGAGAAGACUGCGGGUUCGAGUCCCGUACGGAACG [C4A C22U C27U],≤ 0.5
11,GUUACGUUGGCGUAAUGGUAAUGCGUCUCCCUGCUAAGGAGAAGCCUGCGGGGUCGAGUCCCGUACGGCACG [C4A C22U C33G A45C U53G A69C],0.57
12,GUUACGUUGGCGUAAUGGUAAUGCGUCUCCCUCCUAAGGAGAAGACUCCGGGUUCGAGUCCCGUACGGAACG [C4A C22U G48C],≤ 0.5
13,GUUACGUUGGCGUAAUGGUAAUGCGUCUCCCUCCUAAGGAGAAGACUGCGGGUUCGAGUCCCGUACGAAACG [C4A C22U G68A],≤ 0.5
14,GUUACGUUGGCGUAAUGGUAAUGCGUCCCCCUCCUAAGGAGAAGACUGCGGGUUCGAGUCCCGUACGGAACG [C4A C22U U28C],≤ 0.5
15,GUUACGUUGGCGUAAUGGUAAUGCGUCUCCCUCCUAAGGAGAAGACUGCGGGUUCGAGACCCGUACGGAACG [C4A C22U U59A],≤ 0.5
16,GUUACGUUGGCGUAAUGGUAACGAGUCUCCCUCCUAAGGAGAAGACUGCGGGUUCGAGUCCCGUACGGAACG [C4A C24A],0.595
17,GUUACGUUGGCGUAAUGGUAACGAGUCUCCCUCCUAAGGAGGAGACUGCGGGUUCGAGACCCGUACGGAACG [C4A C24A A42G U59A],≤ 0.5
18,GUUACGUUGGCGUAAUGGUAACGAGUCUCCCUCCUAAGGACAAGACUGCGCGUUCGAGUCCCGUACGGAACG [C4A C24A G41C G51C],≤ 0.5
